Experimental data as given in ChEMBL document CHEMBL1156358, “Inhibition of leukocyte functions by the alkaloid isaindigotone from Isatis indigotica and some new synthetic derivatives” (J Nat Prod, 2001).
The source made the active and inactive calls. The calls are words filed in the database; no cut-off is given here.

Assays:
RAW264.7 [1] = assay: Antiinflammatory activity against LPS-stimulated mouse RAW264.7 cells assessed as nitrite accumulation after 20 hrs by fluorimetry; assay type: functional, cell-based; conditions: RAW264.7, 20 h
Summary of the method: (§1)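 Mouse RAW 264.7 cells (2×10^6/mL) in DMEM plus 10% FBS were stimulated for 20 h with E. coli LPS (1 µg/mL), with compound or 1% v/v methanol vehicle. Nitrite in 10 µL supernatant was read fluorometrically after 10 min in the dark with 2,3-diaminonaphthalene (0.05 mg/mL in 0.62 M HCl). Single-point tests used 10 µM, given as mean ± SEM (n = 9-12). IC50s carry 95% confidence limits.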

[2] = Cytotoxicity against human neutrophils at 10 uM by MTT assay; assay type: cell-based; conditions: neutrophil
[3] = target: T1, Polyunsaturated fatty acid 5-lipoxygenase (Homo sapiens) (UniProt P09917); assay: Inhibition of 5LO-mediated LTB4 production in calcium ionophore A23187-stimulated human neutrophils at 10 uM by RIA
T1 sequence (whole entry): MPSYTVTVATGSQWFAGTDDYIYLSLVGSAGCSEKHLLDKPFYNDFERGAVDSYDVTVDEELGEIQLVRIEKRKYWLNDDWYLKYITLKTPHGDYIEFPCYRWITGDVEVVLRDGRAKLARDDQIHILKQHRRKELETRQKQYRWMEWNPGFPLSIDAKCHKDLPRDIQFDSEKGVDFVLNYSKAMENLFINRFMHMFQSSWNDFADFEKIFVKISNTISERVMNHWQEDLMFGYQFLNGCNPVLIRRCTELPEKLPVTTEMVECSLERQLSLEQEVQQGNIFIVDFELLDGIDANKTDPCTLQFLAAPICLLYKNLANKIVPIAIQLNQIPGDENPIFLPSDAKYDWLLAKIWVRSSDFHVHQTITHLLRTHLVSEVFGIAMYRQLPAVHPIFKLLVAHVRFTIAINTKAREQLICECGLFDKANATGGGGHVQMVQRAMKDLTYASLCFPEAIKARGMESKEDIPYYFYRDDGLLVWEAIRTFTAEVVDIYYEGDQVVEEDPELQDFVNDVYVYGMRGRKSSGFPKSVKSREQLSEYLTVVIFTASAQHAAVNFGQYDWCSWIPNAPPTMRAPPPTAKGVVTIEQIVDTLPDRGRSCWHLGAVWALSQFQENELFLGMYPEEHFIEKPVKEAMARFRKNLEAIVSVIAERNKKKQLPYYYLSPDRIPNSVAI

RAW264.7 [4] = assay: Antiinflammatory activity against LPS-stimulated mouse RAW264.7 cells assessed as nitrite accumulation at 10 uM after 20 hrs by fluorimetry relative to control; assay type: functional; summary of the method: as §1
Neutrophil [5] = assay: (§2) Antioxidant activity against hypoxanthine / xanthine oxidase system-stimulated superoxide radical generation in human neutrophils; assay type: functional, cell-based
[6] = Antioxidant activity against 12-O-tetradecanoylphorbol-13-acetate-stimulated superoxide radical generation in human neutrophils assessed as chemiluminescence unit per 10^6 cells at 10 uM; assay type: functional, Neutrophil; design: unit not given here
Summary of the method: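 Human neutrophils (2.5×10^6 cells/mL) were loaded with luminol (40 µM) and stimulated with TPA (1 µM) for 7 min. Chemiluminescence was recorded, with compounds at 10 µM. Controls were stimulated cells given vehicle. Data are mean ± SEM.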

RAW264.7 [7] = assay: Antiinflammatory activity against LPS-stimulated mouse RAW264.7 cells assessed as PGE2 accumulation at 10 uM after 20 hrs by RIA relative to control; assay type: functional
Summary of the method: (§3)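 RAW 264.7 mouse macrophages (2×10^6/mL) in DMEM with 10% foetal bovine serum were stimulated with E. coli LPS (1 µg/mL) for 20 h alongside compound or vehicle (methanol, 1% v/v). Supernatant PGE2 was measured by radioimmunoassay. Single-point tests used 10 µM, reported as mean ± SEM (n = 9-12) against vehicle-treated stimulated cells. IC50 values carry 95% confidence limits.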

[8] = Antioxidant activity in cytochalasin B and fMLP-stimulated human neutrophils assessed as inhibition of p-nitrophenol-induced elastase activity at 10 uM
RAW264.7 [9] = assay: Antiinflammatory activity against LPS-stimulated mouse RAW264.7 cells assessed as PGE2 accumulation after 20 hrs by RIA; assay type: functional, cell-based; conditions: RAW264.7, 20 h; summary of the method: as §3
[10] = target: T2, Polyunsaturated fatty acid 5-lipoxygenase (Homo sapiens, UniProt P09917); assay: (§4) Inhibition of 5LO-mediated LTB4 production in human neutrophils by RIA
T2 sequence (P09917 whole entry): T1 sequence (whole entry)

[11] = target: T1, Polyunsaturated fatty acid 5-lipoxygenase (Homo sapiens); assay: as §4
[12] = as §2; assay type: functional, cell-based; conditions: Neutrophil
Neutrophil [13] = assay: (§5) Antioxidant activity against 12-O-tetradecanoylphorbol-13-acetate-stimulated superoxide radical generation in human neutrophils; assay type: functional, cell-based
[14] = as §5; assay type: functional, cell-based; conditions: Neutrophil

Row | IC50 (RAW264.7 [1]) | Activity [3] | IC50 (RAW264.7 [9]) | IC50 [10] | Activity [11] | IC50 [12] | IC50 [14] | Structure (SMILES) | Activity [2] | Activity (RAW264.7 [4]) | Activity (Neutrophil [5]) | Activity [6] | Activity (RAW264.7 [7]) | Activity [8] | Activity (Neutrophil [13])
1 | > 10000 nM | 61.6 ng/mL | – | – | – | – | – | O=c1c2ccccc2nc2n1CC/C2=C\c1ccccc1 | Non-toxic | 337.1 ng/mL | inactive | 2960.4 | 4.8 ng/mL | 19.1 nmol/mL | –
2 | 4200 nM | 13.5 ng/mL | 200 nM | 600 nM | Dose-dependent effect | – | – | COc1cc(/C=C2\CCn3c2nc2ccccc2c3=O)cc(OC)c1OC(C)=O | Non-toxic | 143.4 ng/mL | inactive | 2486.9 | 6.7 ng/mL | 18.6 nmol/mL | –
3 | 300 nM | – | > 10000 nM | – | – | – | – | CC(=N)NCc1cccc(CN)c1 [1400W] | – | 11.6 ng/mL | – | – | – | – | –

Continued, compound first:

Row | Structure (SMILES) | IC50 (RAW264.7 [1]) | Activity [3] | IC50 (RAW264.7 [9]) | IC50 [10] | Activity [11] | IC50 [12] | IC50 [14] | Activity [2] | Activity (RAW264.7 [4]) | Activity (Neutrophil [5]) | Activity [6] | Activity (RAW264.7 [7]) | Activity [8] | Activity (Neutrophil [13])
4 | COc1cc(/C=C2\CCn3c2nc2ccccc2c3=O)cc(OC)c1O [ISAINDIGOTONE] | > 10000 nM | 4.2 ng/mL | > 10000 nM | 40 nM | Dose-dependent effect | 42.2 nM | 41.8 nM | Non-toxic | 459.3 ng/mL | – | 570.6 | 20.3 ng/mL | 19.3 nmol/mL | Dose-dependent effect
5 | CC(=O)Oc1ccc(/C=C2\CCn3c2nc2ccccc2c3=O)cc1 | 1800 nM | 59.8 ng/mL | – | – | – | – | – | Non-toxic | 151.2 ng/mL | inactive | 2636.4 | 9.9 ng/mL | 19.2 nmol/mL | –
6 | O=c1c2ccccc2nc2n1CC/C2=C\c1ccc(O)cc1 | > 10000 nM | 55.9 ng/mL | > 10000 nM | – | – | – | – | Non-toxic | 429.8 ng/mL | inactive | 3269.2 | 15.4 ng/mL | 16.9 nmol/mL | –
7 | O=c1c2ccccc2nc2n1CC/C2=C\c1ccc(F)cc1 | > 10000 nM | 58.9 ng/mL | 80 nM | – | – | – | – | Non-toxic | 438 ng/mL | inactive | 3221.7 | 5.7 ng/mL | 19.7 nmol/mL | –
8 | CCn1c(=O)ccc2cc(COc3cc(F)cc(C4(OC)CCOCC4)c3)ccc21 | – | 4.5 ng/mL | – | – | – | – | – | – | – | – | – | – | – | –
9 | CS(=O)(=O)Nc1ccc([N+](=O)[O-])cc1OC1CCCCC1 [NS-398] | > 10000 nM | – | 2.1 nM | – | – | – | – | – | – | – | – | 3.7 ng/mL | – | –
10 | O=c1c2ccccc2nc2n1CC/C2=C\c1ccc(C(F)(F)F)cc1 | > 10000 nM | 57.9 ng/mL | > 10000 nM | – | – | – | – | Non-toxic | 448 ng/mL | inactive | 4101.1 | 15.6 ng/mL | 19.3 nmol/mL | –
11 | COc1cc(/C=C2\CCn3c2nc2ccccc2c3=O)cc(OC)c1 | > 10000 nM | 58.4 ng/mL | > 10000 nM | – | – | – | – | Non-toxic | 437.2 ng/mL | inactive | 4150.7 | 14.8 ng/mL | 16.8 nmol/mL | –
